Each structure is given as a SMILES string.

For test [1], the target named is T1, Zinc finger protein GLI1 (Homo sapiens, UniProt P08151).
T1 sequence (P08151 whole entry): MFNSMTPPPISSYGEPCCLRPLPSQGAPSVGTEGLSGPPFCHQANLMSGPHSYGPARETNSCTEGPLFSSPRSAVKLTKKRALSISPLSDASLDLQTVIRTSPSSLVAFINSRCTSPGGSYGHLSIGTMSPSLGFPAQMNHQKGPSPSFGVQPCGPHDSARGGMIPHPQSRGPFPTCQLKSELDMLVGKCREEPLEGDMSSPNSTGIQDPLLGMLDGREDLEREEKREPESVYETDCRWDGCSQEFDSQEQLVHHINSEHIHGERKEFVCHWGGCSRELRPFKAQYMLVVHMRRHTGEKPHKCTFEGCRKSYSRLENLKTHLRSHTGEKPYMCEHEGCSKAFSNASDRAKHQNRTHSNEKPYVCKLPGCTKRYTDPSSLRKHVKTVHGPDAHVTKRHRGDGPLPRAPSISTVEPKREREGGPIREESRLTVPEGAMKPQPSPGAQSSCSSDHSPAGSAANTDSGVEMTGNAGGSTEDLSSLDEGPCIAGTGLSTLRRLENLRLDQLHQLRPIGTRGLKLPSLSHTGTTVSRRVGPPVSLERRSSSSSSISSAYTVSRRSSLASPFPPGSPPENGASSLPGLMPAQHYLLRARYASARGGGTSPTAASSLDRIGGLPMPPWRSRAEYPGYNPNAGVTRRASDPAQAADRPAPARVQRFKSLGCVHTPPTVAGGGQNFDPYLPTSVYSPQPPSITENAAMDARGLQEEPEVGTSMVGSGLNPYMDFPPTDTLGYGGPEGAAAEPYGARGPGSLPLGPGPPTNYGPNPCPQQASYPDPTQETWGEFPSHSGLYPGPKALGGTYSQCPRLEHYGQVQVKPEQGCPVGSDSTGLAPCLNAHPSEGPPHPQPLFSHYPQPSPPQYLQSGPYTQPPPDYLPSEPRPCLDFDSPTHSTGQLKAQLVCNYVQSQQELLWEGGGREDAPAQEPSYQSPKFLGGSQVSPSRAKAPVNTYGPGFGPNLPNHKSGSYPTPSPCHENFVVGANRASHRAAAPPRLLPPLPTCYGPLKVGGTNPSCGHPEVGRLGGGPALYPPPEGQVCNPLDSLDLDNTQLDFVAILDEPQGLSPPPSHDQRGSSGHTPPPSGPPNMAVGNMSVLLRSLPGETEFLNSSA
Nature of the test: Inhibition of human Gli1 expressed in mouse C3H10T1/2 cells assessed as inhibition of transcriptional activity after 24 hrs by luciferase reporter gene assay. A digest of the protocol: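 C3H10T1/2 cells transiently transfected overnight with GliLuc-BS, pRL-TK Renilla control and human Gli1 (or mouse Gli2 for Gli2 lines), 250 ng/mL each for the Gli plasmids. Firefly/Renilla dual-luciferase ratio normalized to DMSO, triplicates. Dose–response IC50 from curve fitting.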
On the technique in general: A reporter such as luciferase makes a cellular process visible.

Test [2] deals with T1, Zinc finger protein GLI1. Nature of the test: Inhibition of human Gli1-mediated transcriptional activity in human Rh30 cells after 24 hrs by luciferase reporter gene assay. A digest of the protocol: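 Rh30 cells without Gli1 transfection, transfected overnight with GliLuc-BS (500 ng/mL) and pRL-CMV (2.5 ng/mL), then replated in 96-well plates. Compound given in RPMI-1640/10% FBS for 24 h at 37 °C. Firefly luminescence divided by Renilla and normalized to DMSO-treated cells (0% inhibition), triplicates.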

For `CCCN(C(=O)C(C)c1cccc(C(=O)c2ccccc2)c1)c1ccc2[nH]ccc2c1` (configuration not stated) [2-(3-Benzoylphenyl)-N-(1H-indol-5-yl)-N-propylpropanamide], the IC50 (in general, the concentration at which inhibition is half-maximal) on Zinc finger protein GLI1 [1] is 1.6 µM. Regarding `CN(C)c1ccccc1CN1CCCN(Cc2ccccc2N(C)C)C1c1ccncc1` [2-((3-(2-(dimethylamino)benzyl)-2-(pyridin-4-yl)-tetrahydropyrimidin-1(2H)-yl)methyl)-N,N-dimethylbenzenamine], it took 40 µM to reach half-maximal inhibition against Zinc finger protein GLI1 [2] (IC50).

Values taken from BindingDB's records for doi:10.1016/j.bmc.2010.05.001 (St. Jude Children'S Research Hospital, 2011).
